bovine MsrA act = activators of bovine methionine sulfoxide reductase A. purified bovine MsrA, absorbance read-out. activation, % at 10.6 µM. 360,000 tested, 0.3% active. AID 602163; in the data active = activation above about 7.5%;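 also: 0% = vehicle and 100% = reference activator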
TbMetRS inhib = blocks T. brucei methionyl-tRNA synthetase activity; 360,000 tested, 0.4% active; AID 624268; inhibition, % at 11.9 µM; purified T. brucei MetRS, ATP depletion, Kinase-Glo luminescence;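 active = inhibition above a per-plate cutoff of the control wells' mean inhibition plus 3 SD, cut at about 5.5% in these data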;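 also: 0% = DMSO wells median and 100% = median of wells with control inhibitor compound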
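Test system – parasite MetRS enzyme · Reagent – substrates ATP, L-methionine and bulk Escherichia coli tRNA · Doses – 11.9 µM compound single dose, 0.9% DMSO · Times – 15 min enzyme-compound preincubation, 2 h reaction, 10 min detection, 25 °C · Signal – Kinase-Glo luminescence, ATP depletion format · Controls – DMSO-only wells as low control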
MsrA inh = bovine MsrA inhibition. purified bovine MsrA, absorbance read-out. inhibition, % at 15.5 µM. 360,000 tested, 0.75% active; in the data active = inhibition above about 4.5%;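 also: 0% = vehicle wells with enzyme and 100% = reference inhibitor wells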
procasp3 activ = activates human procaspase-3. activation, % at 8.5 µM. recombinant procaspase-3 D3A, Ac-DEVD-pNA absorbance 405 nm. 330,000 tested, 0.11% active. AID 463141;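 active = activation above the mean of all tested compounds plus 3 SD, cut at about 21% in these data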;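 also: 0% = DMSO alone and 100% = DMSO wells spiked with extra 5 µM PC-3 D3A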
Target sequence (P42574 whole entry D9A/D28A/D175A): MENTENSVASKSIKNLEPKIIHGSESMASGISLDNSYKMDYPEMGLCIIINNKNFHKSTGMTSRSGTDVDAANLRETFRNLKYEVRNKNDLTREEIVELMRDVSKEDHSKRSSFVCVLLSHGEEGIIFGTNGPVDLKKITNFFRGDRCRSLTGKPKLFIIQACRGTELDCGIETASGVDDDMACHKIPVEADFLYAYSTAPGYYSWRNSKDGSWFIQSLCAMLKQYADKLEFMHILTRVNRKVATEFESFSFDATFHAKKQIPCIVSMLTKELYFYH
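Test system: Procaspase-3 D3A mutant; medium: Zinc-free HEPES/NaCl buffer with 0.01% Triton X-100 at pH 7.4; reagent: DEVD-pNA substrate; doses: one concentration, 8.5 µM nominal, 0.8% DMSO; times: 1 h preincubation plus 2 h reaction at 25 °C; signal: Epi-absorbance at 405 nm of released p-nitroaniline, 0 and 120 min; replicates: singlicate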
proCasp7 act = activates human procaspase-7, counter-screen for procaspase-3 activators; recombinant procaspase-7, Ac-DEVD-pNA absorbance 405 nm; D23A/D198A/D206A triple mutant, cannot self-cleave; scale: DMSO 0, 5 µM enzyme 100; activation, % at 8.5 µM; 330,000 tested, 0.093% active;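 active = percent activation above the screen-wide mean plus 3 SD, cut at about 25% in these data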
Target sequence (P55210 whole entry D23A/D198A/D206A): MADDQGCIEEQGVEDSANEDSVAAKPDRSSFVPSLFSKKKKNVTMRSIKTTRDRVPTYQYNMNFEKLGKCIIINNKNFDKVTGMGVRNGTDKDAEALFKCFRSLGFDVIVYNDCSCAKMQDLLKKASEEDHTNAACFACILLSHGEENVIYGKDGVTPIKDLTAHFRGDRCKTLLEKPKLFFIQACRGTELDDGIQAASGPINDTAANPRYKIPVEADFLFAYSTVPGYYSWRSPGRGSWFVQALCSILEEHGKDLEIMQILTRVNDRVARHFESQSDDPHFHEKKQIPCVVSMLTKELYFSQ
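System: Uncleavable procaspase-7 mutant enzyme; Amount: 2 µM procaspase-7 mutant as dispensed; Schedule: 1 h compound preincubation, 2 h substrate cleavage, 25 °C; Measured by: 405 nm absorbance of p-nitroaniline; Evaluation: percent activation from buffer-corrected 0–120 min absorbance change; Control set: low DMSO alone, high DMSO plus 5 µM PC-7.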
TbMetRS confirm = confirmation of Trypanosoma brucei MetRS inhibitors | shares compounds with TbMetRS inhib | T. brucei MetRS enzyme, luminescence (ATP depletion) | inhibition, % at 11.9 µM | 1,400 tested, 93% active | AID 624412; in the data active = inhibition above about 7%
Jurkat tox = Jurkat T cell cytotoxicity for MetRS hits. Jurkat cells viability, ATP luminescence. inhibition, % at 8.3 µM. shares compounds with TbMetRS inhib. 1,400 tested, 12% active. AID 624413; in the data active = inhibition above about 15%;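 also: 0% = vehicle and 100% = reference inhibitor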
Tb MetRS inh FP = orthogonal test for Trypanosoma brucei MetRS inhibitors. AID 651607. shares compounds with TbMetRS inhib. 1,400 tested, 44% active. purified T. brucei MetRS, fluorescence polarization. inhibition, % at 11.9 µM; in the data active = inhibition above about 17%;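 also: 0% = vehicle wells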
Starred values were filed as active, the others as inactive; / = no result given. In the library only some 1.5% were active in any assay of this set; here they are far more common.

SMILES	bovine MsrA act	TbMetRS inhib	MsrA inh	procasp3 activ	proCasp7 act	TbMetRS confirm	Jurkat tox	Tb MetRS inh FP
COc1ccc(/C=C/C(=O)NCc2ccc3c(c2)OCO3)cc1OC	-6	0	2	5	4	/	/	/
O=C(NCc1n[nH]c(=S)n1Cc1ccccc1)c1ccc(Cl)cc1Cl	0	5.8*	2	-5	-5	13*	1	5
C/C(=N\Nc1ccccc1)c1cc2ccccc2oc1=O	-11	-1	3	3	-9	/	/	/
O=C(C(=O)N1CCN(c2cccc(Cl)c2)CC1)c1c[nH]c2ccccc12	0	9.4*	0	-5	9	12*	0	7
O=C(NCc1cc(Cl)cc(Cl)c1)c1ccc2sc([C@@H]3O[C@H](CO)[C@H](O)[C@H](O)[C@H]3O)nc2c1	0	18*	0	/	/	51*	-3	27*
CCOc1ccc(CCNC(=O)CCc2nc3ccccc3[nH]2)cc1OCC	-2	3	0	-2	4	/	/	/
Cc1ccc2nc(-c3ccc(SCC(=O)Nc4nc(C)cs4)nc3)[nH]c2c1	-2	2	1	4	-1	/	/	/
O=C(Cn1nnc2ccccc2c1=O)NCCc1ccc(Cl)cc1Cl	-4	6.5*	1	-3	4	34*	4	10
NC(=O)[C@@H]1CCCN1C(=O)[C@@H](Cc1ccccc1)NC(=O)[C@H]1O[C@@H](n2ccc(N)nc2=O)[C@H](O)[C@@H]1O	/	/	0	/	/	/	/	/
Cc1ccc2nc(NCc3ccccc3)[nH]c2c1	4	17*	-1	-4	10	28*	70*	13
O=C(CCNS(=O)(=O)c1ccc(Br)s1)Nc1ccc(Cl)cc1	-4	78*	0	-1	-9	85*	8	69*
c1ccc(CNc2nc3ccccc3[nH]2)cc1	-1	26*	1	6	-5	35*	9	20*
O=C(NNS(=O)(=O)c1ccccc1[N+](=O)[O-])c1cc2ccccc2cc1O	-2	34*	0	-4	-20	49*	2	24*
COc1cccc(/C(O)=C/c2nc3ccc(C(=O)NCCc4cccc(C)c4)cc3[nH]c2=O)c1	-8	7.4*	0	8	1	6.6*	15*	3
COC(=O)C1=C(CS(=O)(=O)c2ccccc2)NC(=O)NC1c1ccccc1 (centres undefined)	-3	0	0	-2	-1	/	/	/
CCCCSc1nc(O)cc(=O)n1CC	1	0	-1	-2	3	/	/	/
CC1(C)CC(=O)C(C=Nc2ccc3cn[nH]c3c2)=C(O)C1	-8	0	4	3	5	/	/	/
COc1cccc(/C=N/NC(=S)Nc2cccnc2)c1	-2	0	3	7	4	/	/	/
Cn1cc(/C=C(\NC(=O)c2ccccc2Cl)C(=O)NCCCN2CCOCC2)c2ccccc21	-3	0	4	8	1	/	/	/
Cn1c(CC(=O)Nc2ccccc2F)nnc1SCC(=O)NC1CCCCC1	0	79*	1	1	1	0	4	0
CCCC(=O)NCCCc1nc2ccccc2[nH]1	-7	-1	-1	5	-7	/	/	/
O=C(NCc1nc2ccccc2[nH]1)C1=C[C@@H](C2CCCCC2)C[C@@H](OCCCCO)O1	-1	48*	0	1	17	83*	-7	62*
O=C(O)CN1C(=O)/C(=C\c2ccc(OC(=O)c3ccco3)cc2)SC1=S	-3	8.8*	1	-10	-13	27*	-5	15
COc1ccc(Cc2nnc(NC(=O)Nc3ccccc3)s2)cc1OC	-1	7.0*	0	-8	5	21*	6	15
O=C(CN1C2=NCCCN2c2ccccc21)c1ccc(Cl)cc1Cl	-2	12*	1	-2	-2	28*	12	13
SMILES	bovine MsrA act	TbMetRS inhib	MsrA inh	procasp3 activ	proCasp7 act	TbMetRS confirm	Jurkat tox	Tb MetRS inh FP
CCOc1ccc(-n2c(SCC(=O)NCc3ccco3)nnc2-c2c[nH]c3ccccc23)cc1	-11	12*	-1	-6	-4	11*	2	7
COc1ccc(/C=C/C(=O)c2ccc(C(=O)/C=C/c3ccc(OC)c(OC)c3)cc2)cc1OC	-4	-1	2	/	/	/	/	/
CN1OC[C@@H]2CN3C(=NCCc4ccccc4)Sc4ccccc4[C@@H]3C[C@@H]21	/	/	0	/	/	/	/	/
COc1ccc(CCN2C(=S)N(C)C(=O)C2CC(=O)Nc2ccc(F)cc2)cc1 (centres undefined)	-5	58*	0	-32	-26	81*	6	51*
N=c1sccn1CC(=O)NCc1ccc(Cl)cc1Cl	2	29*	-1	4	3	51*	0	17
C[C@@H]1CN([C@@H](C)CO)C(=O)CCCn2cc(nn2)CO[C@H]1CN(C)C(=O)c1ccc(N2CCN(C)CC2)cc1	/	/	2	/	/	/	/	/
Cc1cc(C(=O)OCC(=O)NC(C)c2ccccc2)c(C)o1 (centres undefined)	-3	1	0	0	15	/	/	/
O=C(CSCC(=O)OCn1nnc2ccccc2c1=O)Nc1ccc(Cl)cc1	-1	16*	1	2	-9	14*	6	3
COc1cc(/C=C2\NC(=O)NC2=O)cc(Br)c1OC	-1	0	4	4	16	/	/	/
CCOC(=O)CSc1ccc(-c2nc3ccccc3[nH]2)cn1	-12	9.2*	3	10	-12	19*	9	11
O=C(CC1S/C(=N/N=C/c2cccs2)NC1=O)Nc1ccc(Cl)cc1 (centres undefined)	-4	0	1	-4	-1	/	/	/
C[C@H](NC(=O)c1ccc(Cl)cc1)C(=O)OCn1nnc2ccccc2c1=O	-5	0	0	4	5	/	/	/
O=c1c2[nH]c3ccc(F)cc3c2ncn1CCCN1CCOCC1	-8	-1	0	-6	0	/	/	/
CCSc1nnc(NC(=O)/C=C/c2ccco2)s1	-8	0	2	6	7	/	/	/
C/C(CC(=O)Nc1ccc(Cl)c(C(F)(F)F)c1)=N\NC(=O)c1ccccc1O	-6	16*	1	8	2	93*	28*	91*
COc1ccc(-c2cc(=O)n(CCC#N)[nH]2)cc1	1	16*	0	-4	-3	2	2	4
O=C(Nc1ccccc1)Nc1ncc([N+](=O)[O-])s1	0	6.4*	0	/	/	10*	63*	-3
O=C(CNC(=O)c1cccc(OC(F)F)c1)Nc1ccc(Cl)cc1	-3	51*	0	-2	13	70*	2	32*
CCN(CC(=O)Nc1ccc(NC(C)=O)cc1)C(=O)c1ccccc1CCc1ccccc1	-6	-1	1	-1	3	/	/	/

Assay outcomes from PubChem.
